Measurements as given in ChEMBL document CHEMBL1629439, “High-throughput identification of antibacterials against methicillin-resistant Staphylococcus aureus (MRSA) and the transglycosylase” (Bioorg Med Chem, 2010).
In brackets after ≈: the same amount, converted by molar mass.

How the values were obtained:
[1] = system: Staphylococcus aureus; assay: Antimicrobial activity against oxacillin- and methicillin-resistant Staphylococcus aureus isolate Sa-OXA-R2 after 18 to 24 hrs by alamar blue assay; type: functional
Outline: (§1)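 Broth microdilution per NCCLS standard, Mueller-Hinton broth, 8-point twofold dilutions; exponentially growing cells at 5 10^5 cells/ml with compound, 18–24 h at 37 C; 20% Alamar blue added, fluorescence read; MIC90 taken as lowest concentration preventing at least 90% growth.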

[2] = system: Bacillus subtilis; assay: Antimicrobial activity against Bacillus subtilis ATCC 23857 after 18 to 24 hrs by alamar blue assay; type: functional
Outline: (§2)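 Broth microdilution per NCCLS in Mueller-Hinton broth, 8-point twofold dilutions, 384-well format. Exponential-phase cells at 5 × 10^5 cells/ml incubated with compound 18–24 h at 37 °C, then 20% Alamar blue added and fluorescence read. MIC90 taken as the lowest concentration preventing at least 90% bacterial growth.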

[3] = system: Escherichia coli; assay: Antimicrobial activity against Escherichia coli ATCC […] after 18 to 24 hrs by alamar blue assay; type: functional; settings: Escherichia coli; read-out: MIC; outline: as §2
[4] = system: Pseudomonas aeruginosa; assay: Antimicrobial activity against Pseudomonas aeruginosa ATCC 25619 after 18 to 24 hrs by alamar blue assay; type: functional; settings: Pseudomonas aeruginosa, ATCC 25619; read-out: MIC; outline: as §2
[5] = system: Acinetobacter baumannii; assay: Antimicrobial activity against Acinetobacter baumannii ATCC 49139 after 18 to 24 hrs by alamar blue assay; type: functional; settings: Acinetobacter baumannii, ATCC 49139; read-out: MIC; outline: as §2
[6] = system: Stenotrophomonas maltophilia; assay: Antimicrobial activity against Stenotrophomonas maltophilia ATCC 13637 after 18 to 24 hrs by alamar blue assay; type: functional; settings: Stenotrophomonas maltophilia, ATCC 13637; read-out: MIC; outline: as §2
[7] = system: Serratia marcescens; assay: Antimicrobial activity against Serratia marcescens ATCC 14756 after 18 to 24 hrs by alamar blue assay; type: functional; settings: Serratia marcescens, ATCC 14756; read-out: MIC; outline: as §2
[8] = system: Mycolicibacterium smegmatis; assay: Antimicrobial activity against Mycobacterium smegmatis BCRC 11565 after 18 to 24 hrs by alamar blue assay; type: functional; settings: Mycolicibacterium smegmatis, BCRC 11565; read-out: MIC; outline: as §2
[9] = Inhibition of transglycosylase assessed as inhibition of NBD- labelled lipid II polymerization at 100 uM
Outline: (§3)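 100 µM NBD-labelled lipid II incubated 30 min with full-length PBP (EC, SA or Mtb) and 10 ng/µl N-acetylmuramidase in 50 mM Tris-HCl pH 8.0, 10 mM MgCl2, 0.1% Triton X-100, 10% DMSO, 15% MeOH. Supernatant run on anion-exchange HPLC with 20 mM–0.5 M ammonium acetate gradient. Inhibition calculated from substrate peak-area percentage. IC50 determined. S. aureus strains share one SA enzyme.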

[10] = system: Staphylococcus aureus; assay: Antimicrobial activity against methicillin-resistant Staphylococcus aureus isolate NTUH4722 after 18 to 24 hrs by alamar blue assay; type: functional; outline: as §1
[11] = system: Staphylococcus aureus; assay: Antimicrobial activity against methicillin-resistant Staphylococcus aureus ATCC 33592 after 18 to 24 hrs by alamar blue assay; type: functional; settings: Staphylococcus aureus, ATCC 33592; read-out: MIC; outline: as §1
[12] = system: Staphylococcus aureus; assay: Antimicrobial activity against Staphylococcus aureus ATCC 29213 after 18 to 24 hrs by alamar blue assay
[13] = Displacement of fluorescein-labeled moenomycin from transglycosylase at 100 uM after 30 mins by fluorescence anisotropy binding assay
[14] = Inhibition of transglycosylase assessed as inhibition of NBD- labelled lipid II polymerization; outline: as §3

Structure (SMILES) | MIC [1] | MIC [2] | MIC [3] | MIC [4] | MIC [5] | MIC [6] | MIC [7] | MIC [8] | inhibition [9] | MIC [10] | MIC [11] | MIC [12] | inhibition [13] | IC90 [14]
COc1cccc(-c2coc3c(C)c4oc(=O)c(CCC(=O)O)c(C)c4cc23)c1 | 2.5 µg/mL (≈ 6.37 µM) | > 64 µg/mL | > 256 µg/mL | > 256 µg/mL | > 256 µg/mL | > 256 µg/mL | > 256 µg/mL | 1 µg/mL (≈ 2.55 µM) | 0% | 2.5 µg/mL (≈ 6.37 µM) | 2.5 µg/mL (≈ 6.37 µM) | 2.5 µg/mL (≈ 6.37 µM) | 90% | –
O=C(Nc1ccc(Cl)c(Cl)c1)c1cc(Cl)ccc1NS(=O)(=O)c1ccc(Cl)cc1 | 0.25 µg/mL (≈ 0.51 µM) | < 0.03 µg/mL | > 256 µg/mL | > 256 µg/mL | > 256 µg/mL | > 256 µg/mL | > 256 µg/mL | > 64 µg/mL | 0% | 0.25 µg/mL (≈ 0.51 µM) | 0.25 µg/mL (≈ 0.51 µM) | 0.25 µg/mL (≈ 0.51 µM) | 98% | –
CCN(CC)c1cc(C)c2cc(NC(=O)c3ccc([N+](=O)[O-])o3)ccc2n1 | > 4 µg/mL | 0.06 µg/mL (≈ 0.163 µM) | 256 µg/mL (≈ 695 µM) | 128 µg/mL (≈ 347 µM) | 12 µg/mL (≈ 32.6 µM) | 32 µg/mL (≈ 86.9 µM) | 32 µg/mL (≈ 86.9 µM) | 0.5 µg/mL (≈ 1.36 µM) | 0% | > 4 µg/mL | > 4 µg/mL | 2 µg/mL (≈ 5.43 µM) | 90% | –
Cc1c(CCC(=O)O)c(=O)oc2c(C)c3occ(-c4ccc(Cl)cc4)c3cc12 | 2.5 µg/mL (≈ 6.3 µM) | > 64 µg/mL | > 256 µg/mL | > 256 µg/mL | > 256 µg/mL | > 256 µg/mL | > 256 µg/mL | 1 µg/mL (≈ 2.52 µM) | 0% | 2.5 µg/mL (≈ 6.3 µM) | 1.25 µg/mL (≈ 3.15 µM) | 2.5 µg/mL (≈ 6.3 µM) | 97% | –
O=C(Nc1cccc2cccnc12)c1ccc([N+](=O)[O-])o1 | 2 µg/mL (≈ 7.06 µM) | 0.06 µg/mL (≈ 0.212 µM) | 256 µg/mL (≈ 904 µM) | 128 µg/mL (≈ 452 µM) | 12 µg/mL (≈ 42.4 µM) | 32 µg/mL (≈ 113 µM) | 32 µg/mL (≈ 113 µM) | 0.5 µg/mL (≈ 1.77 µM) | 0% | 2 µg/mL (≈ 7.06 µM) | 2 µg/mL (≈ 7.06 µM) | 2 µg/mL (≈ 7.06 µM) | 90% | –
CN1C(=O)c2ccccc2Sc2ccc(NC(=O)c3ccc([N+](=O)[O-])o3)cc21 | 2 µg/mL (≈ 5.06 µM) | 0.06 µg/mL (≈ 0.152 µM) | 256 µg/mL (≈ 647 µM) | 128 µg/mL (≈ 324 µM) | 12 µg/mL (≈ 30.3 µM) | 32 µg/mL (≈ 80.9 µM) | 32 µg/mL (≈ 80.9 µM) | 0.5 µg/mL (≈ 1.26 µM) | 0% | 0.5 µg/mL (≈ 1.26 µM) | 1 µg/mL (≈ 2.53 µM) | 2 µg/mL (≈ 5.06 µM) | 91% | –
O=C(c1ccc(Cl)cc1)c1cc(NC(=O)c2cc(Cl)cc(Br)c2O)c(Cl)cc1Cl | 0.25 µg/mL (≈ 0.468 µM) | < 0.03 µg/mL | 8 µg/mL (≈ 15 µM) | 16 µg/mL (≈ 30 µM) | 16 µg/mL (≈ 30 µM) | 16 µg/mL (≈ 30 µM) | 16 µg/mL (≈ 30 µM) | 0.5 µg/mL (≈ 0.936 µM) | 90% | 0.25 µg/mL (≈ 0.468 µM) | 0.25 µg/mL (≈ 0.468 µM) | 0.25 µg/mL (≈ 0.468 µM) | 92% | 100 µM
O=C(Nc1ccc(Cl)c(Cl)c1)c1cc(Cl)cc(Cl)c1O [3,3',4',5-TETRACHLOROSALICYLANILIDE] | 1 µg/mL (≈ 2.85 µM) | < 0.03 µg/mL | 8 µg/mL (≈ 22.8 µM) | 16 µg/mL (≈ 45.6 µM) | 16 µg/mL (≈ 45.6 µM) | 16 µg/mL (≈ 45.6 µM) | 16 µg/mL (≈ 45.6 µM) | 0.5 µg/mL (≈ 1.42 µM) | 0% | 1 µg/mL (≈ 2.85 µM) | 1 µg/mL (≈ 2.85 µM) | 0.25 µg/mL (≈ 0.712 µM) | 90% | –
O=C(Nc1ccc(Cl)c(Cl)c1)c1ccc([N+](=O)[O-])o1 | > 4 µg/mL | 0.06 µg/mL (≈ 0.199 µM) | 256 µg/mL (≈ 850 µM) | 128 µg/mL (≈ 425 µM) | 12 µg/mL (≈ 39.9 µM) | 32 µg/mL (≈ 106 µM) | 32 µg/mL (≈ 106 µM) | 0.5 µg/mL (≈ 1.66 µM) | 0% | 4 µg/mL (≈ 13.3 µM) | 2 µg/mL (≈ 6.64 µM) | 2 µg/mL (≈ 6.64 µM) | 96% | –
O=C(Nc1cc(Cl)ccc1Oc1ccccc1)c1cc(Br)cc(Br)c1O | 0.5 µg/mL (≈ 1 µM) | < 0.03 µg/mL | 8 µg/mL (≈ 16.1 µM) | 16 µg/mL (≈ 32.2 µM) | 16 µg/mL (≈ 32.2 µM) | 16 µg/mL (≈ 32.2 µM) | 16 µg/mL (≈ 32.2 µM) | 0.5 µg/mL (≈ 1 µM) | 100% | 0.5 µg/mL (≈ 1 µM) | 0.25 µg/mL (≈ 0.502 µM) | 0.5 µg/mL (≈ 1 µM) | 97% | 50 µM
